# ChEMBL document CHEMBL4364267, “Hydrogen sulfide donating ent-kaurane and spirolactone-type 6,7-seco-ent-kaurane derivatives: Design, synthesis and antiproliferative properties” (Eur J Med Chem, 2019)
# The source made the active and inactive calls. No cut-off for these calls is given here.
# Legend:
# Bel-7402 [1] = experiment: Cell cycle arrest in human Bel7402 cells assessed as accumulation of cells at G1 phase after 48 hrs by propidium iodide/RNase staining based flow cytometric analysis; assay type: functional
# Bel-7402 [2] = experiment: Induction of apoptosis in human Bel7402 cells assessed as reduction in Bcl-xl expression at 0.90 to 1.80 uM after 48 hrs by Western blot analysis; assay type: functional, cell-based
# Bel-7402 [3] = experiment: Induction of apoptosis in human Bel7402 cells assessed as necrotic cells at 0.90 uM after 48 hrs by Annexin V-FITC/propidium iodide staining based flow cytometry (reference value: 0.01%); assay type: functional
# How it was run: (§1)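 Bel-7402 cells in 6-well plates treated with 0, 0.45, 0.90 or 1.80 μM, washed twice with PBS and resuspended in annexin V binding buffer. Stained with annexin V-FITC and PI for 15 min at room temperature in the dark, then analysed by flow cytometry. Methods state 24 h exposure; the figure legend states 48 h.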
# [4] = Selectivity index, ratio of IC50 for human PBMC to IC50 for human Bel7402 cells after 72 hrs by MTT assay; assay type: toxicity; conditions: PBMC versus Bel7402 cells, read-out: Ratio IC50
# Bel-7402 [5] = experiment: Induction of apoptosis in human Bel7402 cells assessed as reduction in Bcl-2 expression at 0.90 to 1.80 uM after 48 hrs by Western blot analysis; assay type: functional, cell-based
# K562 = experiment: Antiproliferative activity against human K562 cells assessed as reduction in cell viability after 72 hrs by MTT assay; assay type: functional, cell-based; conditions: K562, 72 h
# How it was run: (§2)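 MTT assay over 72 h, compounds at 64, 16, 4, 1, 0.25, 0.0625 and 0.015625 μM. MTT solution (5 mg/mL) and DMSO added afterwards, 10 min at room temperature, absorbance read at 490 nm. IC50 calculated as the mean ± SD of three independent experiments.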
# Bel-7402 [6] = experiment: Induction of mitochondrial membrane potential loss in human Bel7402 cells assessed as cell population with intact mitochondrial membrane potential at 1.80 uM after 48 hrs by JC1 staining-based flow cytometry analysis (reference value: 98.67%); assay type: functional
# How it was run: (§3)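 Bel-7402 cells in 6-well plates exposed for 48 h to 0, 0.45, 0.90 or 1.80 μM, DMSO as vehicle. Washed with PBS and stained with JC-1 at room temperature in the dark. Cells with collapsed membrane potential counted by flow cytometry.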
# Bel-7402 [7] = experiment: Cell cycle arrest in human Bel7402 cells assessed as accumulation of cells at S phase at 0.45 uM after 48 hrs by propidium iodide/RNase staining based flow cytometric analysis (reference value: 39.09%); assay type: functional
# PBMC = experiment: Cytotoxicity against human PBMC assessed as reduction in cell viability after 72 hrs by MTT assay; assay type: cell-based; how it was run: as §2
# A549 = experiment: Antiproliferative activity against human A549 cells assessed as reduction in cell viability after 72 hrs by MTT assay; assay type: functional, cell-based; conditions: A549, 72 h; how it was run: as §2
# Bel-7402 [8] = experiment: Induction of apoptosis in human Bel7402 cells assessed as necrotic cells at 1.80 uM after 48 hrs by Annexin V-FITC/propidium iodide staining based flow cytometry (reference value: 0.01%); assay type: functional; how it was run: as §1
# Bel-7402 [9] = experiment: Induction of mitochondrial membrane potential loss in human Bel7402 cells assessed as cell population with mitochondrial membrane potential collapse at 1.80 uM after 48 hrs by JC1 staining-based flow cytometry analysis (reference value: 1.28%); assay type: functional; how it was run: as §3
# Bel-7402 [10] = experiment: Induction of apoptosis in human Bel7402 cells assessed as increase in Bax expression at 0.90 to 1.80 uM after 48 hrs by Western blot analysis; assay type: functional, cell-based
# [11] = Induction of H2S generation in PBS containing Na2S and MB+ cocktail in presence of TCEP/L-cysteine measured at 15 to 20 mins after 20 mins compound incubation by methylene blue dye based UV-Vis spectrophotometric method; assay type: functional
# How it was run: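 Na2S standards (5–150 μM) in sodium phosphate buffer reacted 20 min at room temperature with methylene blue cocktail (FeCl3/HCl, N,N-dimethyl-1,4-phenylenediamine/HCl, Zn(OAc)2) to build a 670 nm calibration curve. Compounds from 40 mM THF stock added to phosphate buffer with 1 mM TCEP or L-cysteine. Aliquots taken into the cocktail at set times, incubated 20 min, read at 670 nm. Mean of three experiments.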
# Bel-7402 [12] = experiment: Induction of apoptosis in human Bel7402 cells assessed as viable cells at 0.90 uM after 48 hrs by Annexin V-FITC/propidium iodide staining based flow cytometry (reference value: 97.22%); assay type: functional; conditions: Bel-7402, 48 h, read-out: Activity; how it was run: as §1
# Bel-7402 [13] = experiment: Cell cycle arrest in human Bel7402 cells assessed as accumulation of cells at S phase at 0.90 uM after 48 hrs by propidium iodide/RNase staining based flow cytometric analysis (reference value: 39.09%); assay type: functional
# [14] = Selectivity index, ratio of IC50 for human L02 cells to IC50 for human Bel7402 cells after 72 hrs by MTT assay; assay type: toxicity; conditions: L02 cells versus Bel7402 cells, read-out: Ratio IC50
# Bel-7402 [15] = experiment: Induction of morphological changes in human Bel7402 cells assessed as chromatin shrinkage at 0.45 to 1.80 uM after 48 hrs by Hoechst 33258 staining-based fluorescent microscopic analysis; assay type: functional, cell-based
# How it was run: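 Bel-7402 cells cultured 24 h in 6-well plates at 37 °C, then exposed 48 h to 0, 0.45, 0.90 or 1.80 μM. Harvested by mild trypsinization and washed twice with PBS. Stained with Hoechst 33258 (2 mg/mL) for 15 min at room temperature in the dark, washed, and viewed by fluorescence microscopy.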
# Bel-7402 [16] = experiment: Antiproliferative activity against human Bel7402 cells assessed as reduction in cell viability after 72 hrs by MTT assay; assay type: functional, cell-based; conditions: Bel-7402, 72 h; how it was run: as §2
# Bel-7402 [17] = experiment: Cell cycle arrest in human Bel7402 cells assessed as accumulation of cells at G2 phase at 0.90 uM after 48 hrs by propidium iodide/RNase staining based flow cytometric analysis (reference value: 29.97%); assay type: functional
# Bel-7402 [18] = experiment: Cell cycle arrest in human Bel7402 cells assessed as accumulation of cells at G2 phase at 1.80 uM after 48 hrs by propidium iodide/RNase staining based flow cytometric analysis (reference value: 29.97%); assay type: functional
# L02 = experiment: Cytotoxicity against human L02 cells assessed as reduction in cell viability after 72 hrs by MTT assay; assay type: cell-based; conditions: L02, 72 h; how it was run: as §2
# Bel-7402 [19] = experiment: Induction of apoptosis in human Bel7402 cells assessed as reduction in procaspase-3 expression at 0.90 to 1.80 uM after 48 hrs by Western blot analysis; assay type: functional, cell-based
# Bel-7402 [20] = experiment: Induction of apoptosis in human Bel7402 cells assessed as early apoptotic cells at 0.45 uM after 48 hrs by Annexin V-FITC/propidium iodide staining based flow cytometry (reference value: 2.09%); assay type: functional; how it was run: as §1
# Bel-7402 [21] = experiment: Induction of apoptosis in human Bel7402 cells assessed as increase in cleaved caspase-3 expression at 0.90 to 1.80 uM after 48 hrs by Western blot analysis; assay type: functional, cell-based
# Bel-7402 [22] = experiment: Induction of mitochondrial membrane potential loss in human Bel7402 cells assessed as cell population with intact mitochondrial membrane potential at 0.45 uM after 48 hrs by JC1 staining-based flow cytometry analysis (reference value: 98.67%); assay type: functional; how it was run: as §3
structure (smiles),measurement,setting,value
C=C1C(=O)[C@@]23C(=O)OC[C@]4(C(=O)CCC(C)(C)[C@H]4C=O)[C@@H]2CC[C@@H]1[C@H]3OC(=O)CCCC(=O)Oc1ccc(-c2cc(=S)ss2)cc1,Activity,Bel-7402 [1],Dose-dependent effect
same,Activity,Bel-7402 [2],Active
same,Activity,Bel-7402 [3],0.06%
same,selectivity ratio at 72 h,[4],24
same,Activity,Bel-7402 [5],Active
same,IC50,K562,1.01 µM
same,Activity,Bel-7402 [6],41.23%
same,Activity,Bel-7402 [7],40.42%
same,IC50,PBMC,19.9 µM
same,IC50,A549,5.21 µM
same,Activity,Bel-7402 [8],1.05%
same,Activity,Bel-7402 [9],58.59%
same,Activity,Bel-7402 [10],Active
same,Activity,[11],Active
same,viability at 0.9 µM,Bel-7402 [12],72.5%
same,Activity,Bel-7402 [13],37.9%
same,selectivity ratio at 72 h,[14],24
same,Activity,Bel-7402 [15],Active
same,IC50,Bel-7402 [16],0.88 µM
same,Activity,Bel-7402 [17],19.81%
same,Activity,Bel-7402 [18],15.91%
same,IC50,L02,20.8 µM
same,Activity,Bel-7402 [19],Active
same,Activity,Bel-7402 [20],9.92%
same,Activity,Bel-7402 [21],Active
same,Activity,Bel-7402 [22],81.5%
